This note sets out measurements from ChEMBL document CHEMBL3425440, “ent-Kaurane Diterpenoids from Chinese Liverworts and Their Antitumor Activities through Michael Addition As Detected in Situ by a Fluorescence Probe” (J Med Chem, 2015).

Assay [1] is described as follows: Cytotoxicity against human SKOV3 cells assessed as cell viability after 24 hrs by MTT assay. The settings on record: SK-OV-3, 24 h. The format is functional, cell-based. A digest of the protocol:
(§1)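 Cells grown to about 50−70% confluence at 37 °C, 5% CO2, then exposed to compounds 24 h (DMSO vehicle control, cisplatin positive control). MTT (5 mg/mL stock) added for 4 h, formazan dissolved in DMSO, absorbance read at 570 nm. IC50 derived from percent viability; at least three independent experiments, mean ± SD.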
On the technique in general: Tetrazolium dyes change colour on reduction, which living cells bring about.

The subject of the next assay is K562. In words: Cytotoxicity against human K562 cells assessed as cell viability after 24 hrs by MTT assay. The class given is functional, cell-based. As to conditions: K562, 24 h. A digest of the protocol:
as §1

For the next assay, the system named is MDA-MB-231. In words: Cytotoxicity against human MDA-MB-231 cells assessed as cell viability after 24 hrs by MTT assay. The format is functional, cell-based. The settings on record: MDA-MB-231, 24 h. In outline:
as §1

For another assay, the system named is LNCaP. In words: Cytotoxicity against human LNCAP cells assessed as cell viability after 24 hrs by MTT assay. The format is functional, cell-based. In outline:
as §1

Assay [2] is described as follows: Cytotoxicity against human A172 cells assessed as cell viability after 24 hrs by MTT assay. The class given is functional, cell-based. The settings on record: A 172, 24 h. A digest of the protocol:
as §1

The nature of assay [3]: Cytotoxicity against human Saos2 cells assessed as cell viability after 24 hrs by MTT assay. The class given is functional, cell-based. The settings on record: SAOS-2, 24 h. A digest of the protocol: as §1
A further assay has as its system DU-145. In words: Cytotoxicity against human DU145 cells assessed as cell viability after 24 hrs by MTT assay. The class given is functional, cell-based. As to conditions: DU-145, 24 h. A digest of the protocol: as §1
Assay [4] is described as follows: Cytotoxicity against human HL60 cells assessed as cell viability after 24 hrs by MTT assay. The format is functional, cell-based. The settings on record: HL-60, 24 h. In outline:
as §1

The next assay deals with NCI-H1299. In words: Cytotoxicity against human NCI-H1299 cells assessed as cell viability after 24 hrs by MTT assay. The format is functional, cell-based. The settings on record: NCI-H1299, 24 h. A digest of the protocol:
as §1

Assay [5] is described as follows: Cytotoxicity against human RWPE1 cells assessed as cell viability after 24 hrs by MTT assay. The format is cell-based. As to conditions: RWPE-1, 24 h. A digest of the protocol: as §1
Assay [6] can be described thus: Cytotoxicity against human PC3 cells assessed as cell viability after 24 hrs by MTT assay. The format is functional, cell-based. The settings on record: PC-3, 24 h. A digest of the protocol:
as §1

Another assay has as its system LoVo. In words: Cytotoxicity against human LoVo cells assessed as cell viability after 24 hrs by MTT assay. The format is functional, cell-based. In outline: as §1
Assay [7] can be described thus: Cytotoxicity against human T24 cells assessed as cell viability after 24 hrs by MTT assay. The settings on record: T-24, 24 h. The format is functional, cell-based. In outline:
as §1

Assay [8] in a line: Cytotoxicity against human SH-SY5Y cells assessed as cell viability after 24 hrs by MTT assay. The format is functional, cell-based. In outline:
as §1

As a reminder, the IC50 is the midpoint of a concentration-inhibition curve. Consider `C=C1[C@@H]2CC[C@@H]3[C@@](CC[C@@H]4C(C)(C)CC[C@H](O)[C@]43C)(C2)[C@H]1O`, for which the IC50 (in assay [1]; with K562; with MDA-MB-231; in the assay on LNCaP; in [2]; in [3]) was more than 50 µM in each case. Further, the IC50 (with DU-145; in [4]; in the assay with NCI-H1299; in [5]; in [6]; in the assay with LoVo) was more than 50 µM in each case. Moreover, the half-maximal inhibitory concentration (IC50) in assay [7] and in [8] was more than 50 µM throughout.

Take `C[C@H]1C(=O)[C@@]23CC[C@@H]4C(C)(C)CCC[C@@]4(C)C2=CC[C@]1(O)C3`: the IC50 (in assay [1]; with K562; in the assay with MDA-MB-231; in the assay with LNCaP; in [2]; in [3]) was more than 50 µM throughout. Besides, the IC50 (in the assay on DU-145; in assay [4]; with NCI-H1299; in [5]; in [6]; with LoVo) was more than 50 µM throughout. The IC50 in assay [7] and in [8] was more than 50 µM throughout.

With `C=C1[C@@H]2CC[C@H]3[C@]4(C)CCCC(C)(C)[C@H]4C[C@@H](O)[C@]3(C2)[C@H]1O`, the IC50 (in assay [1]; in the assay on K562; with MDA-MB-231; with LNCaP; in assay [2]; in assay [3]) was more than 50 µM in each case. Besides, the IC50 (in the assay on DU-145; in assay [4]; in the assay with NCI-H1299; in assay [5]; in assay [6]; in the assay with LoVo) was more than 50 µM throughout. Moreover, the IC50 in [7] and in assay [8] was more than 50 µM each time.

As to `C[C@H]1C(=O)[C@@]23CC[C@@H]4[C@@](C)(CO)CCC[C@@]4(C)C2=CC[C@]1(O)C3`, the IC50 (in assay [1]; in the assay on K562; in the assay on MDA-MB-231; in the assay with LNCaP; in assay [2]; in assay [3]) was more than 50 µM each time. Further, the IC50 (in the assay on DU-145; in assay [4]; in the assay on NCI-H1299; in assay [5]; in [6]; with LoVo) was more than 50 µM throughout. The IC50 in [7] and in [8] was more than 50 µM throughout.

Take `C=C1[C@@H]2CC(=O)[C@H]3[C@]4(C)CCCC(C)(C)[C@H]4C[C@@H](O)[C@]3(C2)[C@@H]1O`: the IC50 (in assay [1]; in the assay on K562; in the assay with MDA-MB-231; with LNCaP; in assay [2]; in assay [3]) was more than 50 µM in each case. For the same compound, the IC50 (in the assay on DU-145; in assay [4]; in the assay on NCI-H1299; in [5]; in [6]; with LoVo) was more than 50 µM in each case. Further, the IC50 in assay [7] and in assay [8] was more than 50 µM in each case.

As to `C=C1[C@@H]2CC[C@@H]3[C@@](CC[C@@H]4C(C)(C)CC[C@H](O)[C@]43C)(C2)[C@@H]1O`, the IC50 (in assay [1]; in the assay with K562; in the assay on MDA-MB-231; in the assay with LNCaP; in [2]; in assay [3]) was more than 50 µM in each case. Moreover, the IC50 (in the assay on DU-145; in assay [4]; with NCI-H1299; in assay [5]; in [6]; with LoVo) was more than 50 µM throughout. For the same compound, the IC50 in assay [7] and in [8] was more than 50 µM throughout.

With `C=C1C(O)[C@@]23CC[C@H]4[C@@](C)(CCC[C@@]4(C)C(=O)OCCBr)[C@@H]2CC[C@]1(O)C3` (stereo partly specified), the IC50 (in [1]; in the assay on K562; in the assay on MDA-MB-231; with LNCaP; in assay [2]; in [3]) was more than 50 µM each time. Also, the IC50 (with DU-145; in assay [4]; with NCI-H1299; in assay [5]; in assay [6]; with LoVo) was more than 50 µM throughout. Besides, the IC50 in assay [7] and in assay [8] was more than 50 µM each time.

For `C=C1C(=O)[C@@]23CC[C@@H]4[C@@](C)(CO)CCC[C@@]4(C)C2=CC[C@]1(O)C3`, the IC50 turned out to be 8.6 µM in [1]; 10.2 µM with K562; 12.3 µM in the assay on MDA-MB-231; 11.6 µM in the assay on LNCaP; 4.4 µM in [2]; 7.8 µM in assay [3]. The IC50 with DU-145 turned out to be 6.3 µM; in [4], 3.7 µM; in the assay with NCI-H1299, 10.7 µM; in [5], 11.7 µM; in assay [6], 5.5 µM; in the assay on LoVo it was 9 µM. Also, the figures for the IC50 in [7] and in assay [8] were 10.4 µM and 4.4 µM, respectively.

With `C[C@@H]1C(=O)[C@H]2C[C@]1(O)CC1=C2[C@]2(C)CCC[C@@](C)(CO)[C@H]2CC1`, the IC50 (in assay [1]; in the assay on K562; in the assay on MDA-MB-231; in the assay with LNCaP; in [2]; in [3]) was more than 50 µM throughout. Besides, the IC50 (in the assay on DU-145; in [4]; in the assay on NCI-H1299; in [5]; in [6]; in the assay with LoVo) was more than 50 µM throughout. The IC50 in [7] and in assay [8] was more than 50 µM in each case.

For the compound `C=C1C(=O)[C@H]2C[C@@H]1CC1=C2[C@]2(C)CCC[C@](C)(CO)[C@H]2CC1`, the IC50 in assay [1] is more than 50 µM; with K562, 41.7 µM; in the assay with MDA-MB-231, more than 50 µM; with LNCaP, more than 50 µM; in assay [2], more than 50 µM; in [3], 35.5 µM. The IC50 with DU-145 is more than 50 µM; in [4] it was 23.6 µM; with NCI-H1299 it was more than 50 µM; in [5], more than 50 µM; in assay [6] it was more than 50 µM; with LoVo it was 35.2 µM. Moreover, the IC50 in assay [7] stood at 49.1 µM; in [8], 33.8 µM.

For the compound `C=C1[C@@H](O)[C@@]23CC[C@@H]4C(C)(C)CCC[C@@]4(C)[C@@H]2CC[C@@H]1[C@H]3O`, the IC50 (in [1]; in the assay on K562; in the assay with MDA-MB-231; in the assay on LNCaP; in [2]; in [3]) was more than 50 µM in each case. Further, the IC50 (with DU-145; in [4]; in the assay on NCI-H1299; in assay [5]; in assay [6]; in the assay on LoVo) was more than 50 µM throughout. Further, the half-inhibitory concentration (IC50) in assay [7] and in [8] was more than 50 µM in each case.

As to `C=C1C(O)[C@@]23CC[C@H]4[C@@](C)(CCC[C@@]4(C)C(=O)O)[C@@H]2CC[C@]1(O)C3` (stereo partly specified), the IC50 (in [1]; in the assay on K562; with MDA-MB-231; in the assay on LNCaP; in assay [2]; in [3]) was more than 50 µM throughout. In addition, the IC50 (in the assay on DU-145; in assay [4]; in the assay on NCI-H1299; in [5]; in assay [6]; in the assay with LoVo) was more than 50 µM each time. In addition, the IC50 in assay [7] and in assay [8] was more than 50 µM throughout.

Turning to `C[C@H]1C(=O)[C@@]23CC[C@@H]4C(C)(C)[C@H](O)CC[C@@]4(C)[C@@H]2[C@@H](O)C[C@@H]1C3`, the IC50 (in assay [1]; in the assay on K562; in the assay with MDA-MB-231; in the assay on LNCaP; in [2]; in assay [3]) was more than 50 µM in each case. Also, the IC50 (in the assay with DU-145; in [4]; in the assay on NCI-H1299; in [5]; in [6]; in the assay on LoVo) was more than 50 µM in each case. Further, the IC50 in assay [7] and in [8] was more than 50 µM in each case.

In the case of `C[C@@H]1C(=O)[C@@]23CC[C@@H]4[C@@](C)(CO)CCC[C@@]4(C)C2=CC[C@]1(O)C3`, the IC50 (in assay [1]; in the assay on K562; in the assay with MDA-MB-231; with LNCaP; in [2]; in assay [3]) was more than 50 µM in each case. Also, the IC50 (in the assay on DU-145; in [4]; in the assay on NCI-H1299; in assay [5]; in assay [6]; with LoVo) was more than 50 µM each time. Further, the IC50 in assay [7] and in assay [8] was more than 50 µM in each case.
